# Experimental data as given in ChEMBL document CHEMBL5724801, “EUbOPEN Chemogenomics Library - Multiplex” (2024).
# Several values for one entry are separate records, joined by “and”; a condition that tells them apart may be missing. Equal values may be shown once.
# Test system: HEK-293T
# Test: Multiplex assay against HEK293T
# Format: toxicity, cell-based
# Conditions: human
# Procedure, shortened: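 Cells stained live at seeding with Hoechst33342, BioTracker Green Microtubule Cytoskeleton Dye, MitoTracker Red and Annexin V Alexa Fluor 680 were imaged on a CQ1 microscope at 37°C and 5% CO2 after compound addition. Their classification by CellPathfinder machine-learning gating ran from Hoechst high-intensity objects versus normal cells, to healthy, pyknosed or fragmented nuclei among normal cells, to mitotic or apoptotic among pyknosed cells. Tubulin, mitochondrial-mass and membrane-permeability phenotypes are per cents of healthy-nucleus cells.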
# [1] = 12 h, 1 µM, compound concentration 1 uM
# [2] = 12 h, 10 µM, compound concentration 10 uM
# [3] = 24 h, 1 µM, compound concentration 1 uM
# [4] = 24 h, 10 µM, compound concentration 10 uM
# [5] = 48 h, 1 µM, compound concentration 1 uM
# [6] = 48 h, 10 µM, compound concentration 10 uM
smiles,measurement,setting,value
Oc1c(CN2CCN(c3ccccn3)CC2)cc(Cl)c2cccnc12,Population Apoptotic (%),[1],30% and 45%
same,Population Fragmented Nuclei (%),[1],6% and 5%
same,Population Healthy Nuclei (%),[1],83% and 80%
same,Population Hoechst High Intensity Objects (%),[1],7%
same,Population Membrane Permeable-Phenotype (%),[1],0%
same,Population Mitochondria Different-Phenotype (%),[1],44% and 59%
same,Population Mitotic Cells (%),[1],70% and 54%
same,Population Normal (%),[1],92%
same,Population Pyknosed Nuclei (%),[1],10% and 13%
same,Population Tubulin-Different-Phenotype (%),[1],34% and 20%
same,Total Cell Count,[1],424 and 354
same,Population Apoptotic (%),[2],71% and 73%
same,Population Fragmented Nuclei (%),[2],16% and 18%
same,Population Healthy Nuclei (%),[2],64% and 69%
same,Population Hoechst High Intensity Objects (%),[2],11% and 6%
same,Population Membrane Permeable-Phenotype (%),[2],0%
same,Population Mitochondria Different-Phenotype (%),[2],64% and 70%
same,Population Mitotic Cells (%),[2],28% and 26%
same,Population Normal (%),[2],88% and 93%
same,Population Pyknosed Nuclei (%),[2],18% and 12%
same,Population Tubulin-Different-Phenotype (%),[2],20% and 32%
same,Total Cell Count,[2],197 and 327
same,Population Apoptotic (%),[3],34% and 33%
same,Population Fragmented Nuclei (%),[3],6% and 7%
same,Population Healthy Nuclei (%),[3],84%
same,Population Hoechst High Intensity Objects (%),[3],3%
same,Population Membrane Permeable-Phenotype (%),[3],0%
same,Population Mitochondria Different-Phenotype (%),[3],22% and 40%
same,Population Mitotic Cells (%),[3],65% and 66%
same,Population Normal (%),[3],96%
same,Population Pyknosed Nuclei (%),[3],9% and 8%
same,Population Tubulin-Different-Phenotype (%),[3],23% and 13%
same,Total Cell Count,[3],529 and 427
same,Population Apoptotic (%),[4],93% and 81%
same,Population Fragmented Nuclei (%),[4],18% and 21%
same,Population Healthy Nuclei (%),[4],65% and 63%
same,Population Hoechst High Intensity Objects (%),[4],13% and 7%
same,Population Membrane Permeable-Phenotype (%),[4],1%
same,Population Mitochondria Different-Phenotype (%),[4],65% and 78%
same,Population Mitotic Cells (%),[4],6% and 18%
same,Population Normal (%),[4],86% and 92%
same,Population Pyknosed Nuclei (%),[4],15%
same,Population Tubulin-Different-Phenotype (%),[4],19% and 34%
same,Total Cell Count,[4],227 and 354
same,Population Apoptotic (%),[5],29% and 31%
same,Population Fragmented Nuclei (%),[5],12% and 10%
same,Population Healthy Nuclei (%),[5],80% and 83%
same,Population Hoechst High Intensity Objects (%),[5],3%
same,Population Membrane Permeable-Phenotype (%),[5],0%
same,Population Mitochondria Different-Phenotype (%),[5],22% and 17%
same,Population Mitotic Cells (%),[5],70% and 68%
same,Population Normal (%),[5],96%
same,Population Pyknosed Nuclei (%),[5],6% and 5%
same,Population Tubulin-Different-Phenotype (%),[5],16% and 10%
same,Total Cell Count,[5],689 and 518
same,Population Apoptotic (%),[6],83% and 94%
same,Population Fragmented Nuclei (%),[6],23% and 28%
same,Population Healthy Nuclei (%),[6],44% and 49%
same,Population Hoechst High Intensity Objects (%),[6],25% and 14%
same,Population Membrane Permeable-Phenotype (%),[6],0%
same,Population Mitochondria Different-Phenotype (%),[6],60% and 81%
same,Population Normal (%),[6],74% and 85%
same,Population Pyknosed Nuclei (%),[6],31% and 22%
same,Population Tubulin-Different-Phenotype (%),[6],30% and 42%
same,Total Cell Count,[6],204 and 295
COC(c1ccccc1)(c1ccccc1)[C@H](Oc1nc(C)cc(C)n1)C(=O)O [AMBRISENTAN],Population Apoptotic (%),[1],38%
same,Population Fragmented Nuclei (%),[1],7%
same,Population Healthy Nuclei (%),[1],75% and 81%
same,Population Hoechst High Intensity Objects (%),[1],6% and 11%
same,Population Membrane Permeable-Phenotype (%),[1],0%
same,Population Mitochondria Different-Phenotype (%),[1],53% and 63%
same,Population Mitotic Cells (%),[1],61%
same,Population Normal (%),[1],93% and 88%
same,Population Pyknosed Nuclei (%),[1],16% and 10%
same,Population Tubulin-Different-Phenotype (%),[1],30% and 23%
same,Total Cell Count,[1],249 and 326
same,Population Apoptotic (%),[2],33% and 56%
same,Population Fragmented Nuclei (%),[2],8% and 5%
same,Population Healthy Nuclei (%),[2],76% and 80%
same,Population Hoechst High Intensity Objects (%),[2],6% and 13%
same,Population Membrane Permeable-Phenotype (%),[2],0%
same,Population Mitochondria Different-Phenotype (%),[2],47% and 57%
same,Population Mitotic Cells (%),[2],66% and 43%
same,Population Normal (%),[2],93% and 86%
same,Population Pyknosed Nuclei (%),[2],15% and 14%
same,Population Tubulin-Different-Phenotype (%),[2],23% and 18%
same,Total Cell Count,[2],383 and 262
same,Population Apoptotic (%),[3],37% and 43%
same,Population Fragmented Nuclei (%),[3],9%
same,Population Healthy Nuclei (%),[3],76% and 82%
same,Population Hoechst High Intensity Objects (%),[3],4% and 7%
same,Population Membrane Permeable-Phenotype (%),[3],1% and 0%
same,Population Mitochondria Different-Phenotype (%),[3],30% and 39%
same,Population Mitotic Cells (%),[3],62% and 56%
same,Population Normal (%),[3],95% and 92%
same,Population Pyknosed Nuclei (%),[3],14% and 8%
same,Population Tubulin-Different-Phenotype (%),[3],19% and 16%
same,Total Cell Count,[3],313 and 404
same,Population Apoptotic (%),[4],30% and 44%
same,Population Fragmented Nuclei (%),[4],10% and 8%
same,Population Healthy Nuclei (%),[4],73% and 78%
same,Population Hoechst High Intensity Objects (%),[4],4% and 12%
same,Population Membrane Permeable-Phenotype (%),[4],0%
same,Population Mitochondria Different-Phenotype (%),[4],34% and 41%
same,Population Mitotic Cells (%),[4],69% and 55%
same,Population Normal (%),[4],95% and 87%
same,Population Pyknosed Nuclei (%),[4],15% and 12%
same,Population Tubulin-Different-Phenotype (%),[4],18% and 17%
same,Total Cell Count,[4],441 and 318
same,Population Apoptotic (%),[5],27% and 40%
same,Population Fragmented Nuclei (%),[5],17% and 12%
same,Population Healthy Nuclei (%),[5],72% and 80%
same,Population Hoechst High Intensity Objects (%),[5],2% and 3%
same,Population Membrane Permeable-Phenotype (%),[5],3% and 0%
same,Population Mitochondria Different-Phenotype (%),[5],22% and 23%
same,Population Mitotic Cells (%),[5],72% and 59%
same,Population Normal (%),[5],97% and 96%
same,Population Pyknosed Nuclei (%),[5],10% and 7%
same,Population Tubulin-Different-Phenotype (%),[5],13% and 10%
same,Total Cell Count,[5],600 and 605
same,Population Apoptotic (%),[6],26% and 53%
same,Population Fragmented Nuclei (%),[6],14%
same,Population Healthy Nuclei (%),[6],77% and 79%
same,Population Hoechst High Intensity Objects (%),[6],2% and 7%
same,Population Membrane Permeable-Phenotype (%),[6],1% and 0%
same,Population Mitochondria Different-Phenotype (%),[6],18% and 27%
same,Population Mitotic Cells (%),[6],73% and 46%
same,Population Normal (%),[6],97% and 92%
same,Population Pyknosed Nuclei (%),[6],8% and 5%
same,Population Tubulin-Different-Phenotype (%),[6],13% and 15%
same,Total Cell Count,[6],711 and 480
CCc1cc2cc(NS(=O)(=O)c3ccc(C#N)cc3)ccc2n(CC)c1=O,Population Apoptotic (%),[1],43% and 40%
same,Population Fragmented Nuclei (%),[1],8% and 7%
same,Population Healthy Nuclei (%),[1],78%
same,Population Hoechst High Intensity Objects (%),[1],9% and 7%
same,Population Membrane Permeable-Phenotype (%),[1],0%
same,Population Mitochondria Different-Phenotype (%),[1],37% and 64%
same,Population Mitotic Cells (%),[1],56% and 59%
same,Population Normal (%),[1],90% and 92%
same,Population Pyknosed Nuclei (%),[1],12% and 14%
same,Population Tubulin-Different-Phenotype (%),[1],28% and 29%
same,Total Cell Count,[1],411 and 338
same,Population Apoptotic (%),[2],38% and 65%
same,Population Fragmented Nuclei (%),[2],7% and 6%
same,Population Healthy Nuclei (%),[2],80% and 69%
same,Population Hoechst High Intensity Objects (%),[2],7% and 16%
same,Population Membrane Permeable-Phenotype (%),[2],0%
same,Population Mitochondria Different-Phenotype (%),[2],47% and 71%
same,Population Mitotic Cells (%),[2],61% and 34%
same,Population Normal (%),[2],92% and 83%
same,Population Pyknosed Nuclei (%),[2],12% and 23%
same,Population Tubulin-Different-Phenotype (%),[2],48% and 41%
same,Total Cell Count,[2],404 and 291
same,Population Apoptotic (%),[3],29% and 43%
same,Population Fragmented Nuclei (%),[3],8% and 7%
same,Population Healthy Nuclei (%),[3],80% and 84%
same,Population Hoechst High Intensity Objects (%),[3],5%
same,Population Membrane Permeable-Phenotype (%),[3],1% and 0%
same,Population Mitochondria Different-Phenotype (%),[3],19% and 44%
same,Population Mitotic Cells (%),[3],70% and 56%
same,Population Normal (%),[3],94%
same,Population Pyknosed Nuclei (%),[3],11% and 7%
same,Population Tubulin-Different-Phenotype (%),[3],18% and 22%
same,Total Cell Count,[3],510 and 403
same,Population Apoptotic (%),[4],33% and 63%
same,Population Fragmented Nuclei (%),[4],9% and 10%
same,Population Healthy Nuclei (%),[4],80% and 73%
same,Population Hoechst High Intensity Objects (%),[4],6% and 17%
same,Population Membrane Permeable-Phenotype (%),[4],0% and 1%
same,Population Mitochondria Different-Phenotype (%),[4],36% and 58%
same,Population Mitotic Cells (%),[4],66% and 36%
same,Population Normal (%),[4],93% and 82%
same,Population Pyknosed Nuclei (%),[4],10% and 16%
same,Population Tubulin-Different-Phenotype (%),[4],32% and 29%
same,Total Cell Count,[4],478 and 332
same,Population Apoptotic (%),[5],30% and 38%
same,Population Fragmented Nuclei (%),[5],11% and 14%
same,Population Healthy Nuclei (%),[5],81% and 79%
same,Population Hoechst High Intensity Objects (%),[5],2% and 4%
same,Population Membrane Permeable-Phenotype (%),[5],1%
same,Population Mitochondria Different-Phenotype (%),[5],11% and 23%
same,Population Mitotic Cells (%),[5],69% and 61%
same,Population Normal (%),[5],97% and 95%
same,Population Pyknosed Nuclei (%),[5],6% and 5%
same,Population Tubulin-Different-Phenotype (%),[5],13% and 12%
same,Total Cell Count,[5],878 and 608
same,Population Apoptotic (%),[6],26% and 47%
same,Population Fragmented Nuclei (%),[6],14% and 16%
same,Population Healthy Nuclei (%),[6],78% and 73%
same,Population Hoechst High Intensity Objects (%),[6],4% and 10%
same,Population Membrane Permeable-Phenotype (%),[6],1%
same,Population Mitochondria Different-Phenotype (%),[6],23% and 40%
same,Population Mitotic Cells (%),[6],73% and 52%
same,Population Normal (%),[6],95% and 89%
same,Population Pyknosed Nuclei (%),[6],6% and 9%
same,Population Tubulin-Different-Phenotype (%),[6],20% and 23%
same,Total Cell Count,[6],734 and 383
